Data from ChEMBL document CHEMBL1629491, “Post Groebke-Blackburn multicomponent protocol: synthesis of new polyfunctional imidazo[1,2-a]pyridine and imidazo[1,2-a]pyrimidine derivatives as potential antimicrobial agents” (2010).
In brackets after ≈: the same amount, converted by molar mass.

Columns and labels:
Format in all cases: functional
[1] = tested on: Escherichia coli; test: Antimicrobial activity against Escherichia coli after 24 hrs […]
Outline: (§1)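 Broth microdilution MIC. Bacteria were grown in Luria broth (1% tryptone, 0.5% yeast extract, 0.5% NaCl, pH 7.2) at 37 °C for 24 h. Mid-log cultures were read at OD540 and diluted to OD 0.004 (5 × 10⁵ CFU/mL) before inoculation. Compounds in DMSO were given as eleven twofold serial dilutions, and plates were incubated at 37 °C for 24 h. MIC was the lowest concentration with no visible growth by turbidity. Cefixime, amoxicillin and vancomycin were the positive controls.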

[2] = tested on: Pseudomonas aeruginosa; test: Antimicrobial activity against Pseudomonas aeruginosa after 24 hrs […]; outline: as §1
[3] = tested on: Klebsiella aerogenes; test: Antimicrobial activity against Enterobacter aerogenes after 24 hrs […]; outline: as §1
[4] = tested on: Staphylococcus aureus; test: Antimicrobial activity against Staphylococcus aureus after 24 hrs […]; outline: as §1
[5] = tested on: Enterococcus faecalis; test: Antimicrobial activity against Enterococcus faecalis after 24 hrs […]; outline: as §1
[6] = tested on: Priestia megaterium; test: Antimicrobial activity against Bacillus megaterium after 24 hrs […]; outline: as §1

Structure (SMILES) | MIC [1] [µg/mL] | MIC [2] [µg/mL] | MIC [3] [µg/mL] | MIC [4] [µg/mL] | MIC [5] [µg/mL] | MIC [6] [µg/mL]
O=[N+]([O-])c1ccc(-c2nnc(-c3cnc4nc(-c5ccc(Br)cc5)c(Nc5ccccc5)n4c3)o2)cc1 | 3.12 (≈ 5.63 µM) | 4.45 (≈ 8.03 µM) | 2.23 (≈ 4.02 µM) | 3.35 (≈ 6.04 µM) | 6.18 (≈ 11.1 µM) | 11.2 (≈ 20.2 µM)
CC1(C)S[C@@H]2[C@H](NC(=O)[C@H](N)c3ccc(O)cc3)C(=O)N2[C@H]1C(=O)O [AMOXICILLIN] | 16.4 (≈ 45 µM) | 14.5 (≈ 39.8 µM) | 3.65 (≈ 9.99 µM) | 13.3 (≈ 36.5 µM) | 1.22 (≈ 3.34 µM) | 2.75 (≈ 7.53 µM)
Cc1ccc(-c2nc3ncc(-c4nc5ccc(F)cc5[nH]4)cn3c2Nc2ccccc2)cc1 | 3.44 (≈ 7.92 µM) | 4.72 (≈ 10.9 µM) | 6.18 (≈ 14.2 µM) | 6.32 (≈ 14.5 µM) | 5.76 (≈ 13.3 µM) | 17.2 (≈ 39.5 µM)
Cc1ccc(-c2cnc(-c3cnc4nc(-c5ccc(Br)cc5)c(Nc5ccccc5)n4c3)[nH]2)cc1 | 8.11 (≈ 15.6 µM) | 11.4 (≈ 22 µM) | 10.8 (≈ 20.8 µM) | 9.49 (≈ 18.2 µM) | 11.7 (≈ 22.4 µM) | 15.6 (≈ 29.8 µM)
O=[N+]([O-])c1ccc2nc(-c3ccc4nc(-c5ccc(Br)cc5)c(Nc5ccccc5)n4c3)[nH]c2c1 | 11.3 (≈ 21.5 µM) | 14.5 (≈ 27.6 µM) | 12.8 (≈ 24.5 µM) | 10.3 (≈ 19.6 µM) | 13.4 (≈ 25.4 µM) | 17.5 (≈ 33.4 µM)
Fc1ccc(-c2cnc(-c3cnc4nc(-c5ccc(Br)cc5)c(Nc5ccccc5)n4c3)[nH]2)cc1 | 1.15 (≈ 2.19 µM) | 2.34 (≈ 4.45 µM) | 1.11 (≈ 2.11 µM) | 0.63 (≈ 1.2 µM) | 4.21 (≈ 8.01 µM) | 9.17 (≈ 17.5 µM)
Cc1ccc(-c2nnc(-c3ccc4nc(-c5ccc(Br)cc5)c(Nc5ccccc5)n4c3)o2)cc1 | 12.4 (≈ 23.7 µM) | 10.2 (≈ 19.5 µM) | 11.3 (≈ 21.6 µM) | 12.3 (≈ 23.5 µM) | 11.8 (≈ 22.6 µM) | 16.6 (≈ 31.7 µM)
O=[N+]([O-])c1ccc(-c2nnc(-c3ccc4nc(-c5ccc(Br)cc5)c(Nc5ccccc5)n4c3)o2)cc1 | 7.37 (≈ 13.3 µM) | 5.45 (≈ 9.85 µM) | 4.12 (≈ 7.45 µM) | 6.36 (≈ 11.5 µM) | 8.22 (≈ 14.9 µM) | 12.7 (≈ 23 µM)
Fc1ccc(-c2cnc(-c3ccc4nc(-c5ccc(Br)cc5)c(Nc5ccccc5)n4c3)[nH]2)cc1 | 1.33 (≈ 2.54 µM) | 2.12 (≈ 4.04 µM) | 1.55 (≈ 2.96 µM) | 0.72 (≈ 1.37 µM) | 3.17 (≈ 6.05 µM) | 8.34 (≈ 15.9 µM)
Clc1ccc(-c2cnc(-c3ccc4nc(-c5ccc(Br)cc5)c(Nc5ccccc5)n4c3)[nH]2)cc1 | 1.42 (≈ 2.63 µM) | 2.52 (≈ 4.66 µM) | 1.17 (≈ 2.16 µM) | 0.93 (≈ 1.72 µM) | 2.96 (≈ 5.47 µM) | 9.13 (≈ 16.9 µM)
Fc1ccc2nc(-c3ccc4nc(-c5ccc(Oc6ccccc6)cc5)c(Nc5ccccc5)n4c3)[nH]c2c1 | 10.7 (≈ 20.9 µM) | 12.4 (≈ 24.3 µM) | 11.5 (≈ 22.6 µM) | 12.1 (≈ 23.7 µM) | 15.3 (≈ 29.9 µM) | 21.6 (≈ 42.2 µM)
Fc1ccc(-c2nnc(-c3ccc4nc(-c5ccc(Oc6ccccc6)cc5)c(Nc5ccccc5)n4c3)o2)cc1 | 11.7 (≈ 21.7 µM) | 9.64 (≈ 17.9 µM) | 8.42 (≈ 15.6 µM) | 11.1 (≈ 20.6 µM) | 12.6 (≈ 23.3 µM) | 17.4 (≈ 32.3 µM)
Fc1ccc(-c2nnc(-c3ccc4nc(-c5ccc(Br)cc5)c(Nc5ccccc5)n4c3)o2)cc1 | 1.11 (≈ 2.11 µM) | 2.43 (≈ 4.62 µM) | 0.85 (≈ 1.61 µM) | 0.51 (≈ 0.969 µM) | 1.57 (≈ 2.98 µM) | 4.97 (≈ 9.44 µM)
Brc1ccc(-c2nc3ccc(-c4ncc(-c5ccc(Oc6ccccc6)cc5)[nH]4)cn3c2Nc2ccccc2)cc1 | 33.3 (≈ 55.6 µM) | 44.3 (≈ 74 µM) | 53.4 (≈ 89.2 µM) | 58.4 (≈ 97.5 µM) | 39.6 (≈ 66.2 µM) | 53.2 (≈ 88.8 µM)
Brc1ccc(-c2cnc(-c3ccc4nc(-c5ccc(Oc6ccccc6)cc5)c(Nc5ccccc5)n4c3)[nH]2)cc1 | 12.2 (≈ 20.4 µM) | 11.8 (≈ 19.7 µM) | 10.7 (≈ 17.9 µM) | 10.2 (≈ 17.1 µM) | 13.7 (≈ 22.9 µM) | 19.9 (≈ 33.2 µM)
CN[C@H](CC(C)C)C(=O)N[C@H]1C(=O)N[C@@H](CC(N)=O)C(=O)N[C@H]2C(=O)N[C@H]3C(=O)N[C@H](C(=O)N[C@H](C(=O)O)c4cc(O)cc(O)c4-c4cc3ccc4O)[C@H](O)c3ccc(c(Cl)c3)Oc3cc2cc(c3O[C@@H]2O[C@H](CO)[C@@H](O)[C@H](O)[C@H]2O[C@H]2C[C@](C)(N)[C@H](O)[C@H](C)O2)Oc2ccc(cc2Cl)[C@H]1O [VANCOMYCIN] | 6.65 (≈ 4.59 µM) | 23.5 (≈ 16.2 µM) | 0.52 (≈ 0.359 µM) | 2.75 (≈ 1.9 µM) | 4.21 (≈ 2.9 µM) | 6.37 (≈ 4.4 µM)
Clc1ccc(-c2nnc(-c3cnc4nc(-c5ccc(Br)cc5)c(Nc5ccccc5)n4c3)o2)cc1 | 2.34 (≈ 4.3 µM) | 1.56 (≈ 2.87 µM) | 3.16 (≈ 5.81 µM) | 2.45 (≈ 4.51 µM) | 5.37 (≈ 9.87 µM) | 8.45 (≈ 15.5 µM)

Structure (SMILES) | MIC [1] [µg/mL] | MIC [2] [µg/mL] | MIC [3] [µg/mL] | MIC [4] [µg/mL] | MIC [5] [µg/mL] | MIC [6] [µg/mL]
Clc1ccc2nc(-c3cnc4nc(-c5ccc(Br)cc5)c(Nc5ccccc5)n4c3)[nH]c2c1 | 2.78 (≈ 5.39 µM) | 2.55 (≈ 4.94 µM) | 2.75 (≈ 5.33 µM) | 1.84 (≈ 3.57 µM) | 5.87 (≈ 11.4 µM) | 13.7 (≈ 26.6 µM)
Fc1ccc2nc(-c3cnc4nc(-c5ccc(Br)cc5)c(Nc5ccccc5)n4c3)[nH]c2c1 | 2.29 (≈ 4.59 µM) | 2.85 (≈ 5.71 µM) | 2.25 (≈ 4.51 µM) | 1.23 (≈ 2.46 µM) | 6.64 (≈ 13.3 µM) | 11.7 (≈ 23.5 µM)
Cc1ccc2nc(-c3ccc4nc(-c5ccc(Br)cc5)c(Nc5ccccc5)n4c3)[nH]c2c1 | 10.3 (≈ 20.9 µM) | 13.4 (≈ 27 µM) | 11.8 (≈ 23.8 µM) | 9.51 (≈ 19.2 µM) | 13.6 (≈ 27.6 µM) | 18.6 (≈ 37.6 µM)
Cc1ccc(-c2nc3ncc(-c4nnc(-c5ccc(F)cc5)o4)cn3c2Nc2ccccc2)cc1 | 2.78 (≈ 6.01 µM) | 3.65 (≈ 7.89 µM) | 5.29 (≈ 11.4 µM) | 5.47 (≈ 11.8 µM) | 4.58 (≈ 9.9 µM) | 15.3 (≈ 33.1 µM)
Clc1ccc(-c2cnc(-c3cnc4nc(-c5ccc(Br)cc5)c(Nc5ccccc5)n4c3)[nH]2)cc1 | 3.11 (≈ 5.74 µM) | 1.82 (≈ 3.36 µM) | 1.89 (≈ 3.49 µM) | 1.76 (≈ 3.25 µM) | 4.28 (≈ 7.9 µM) | 11.6 (≈ 21.5 µM)
Cc1ccc(-c2nc3ccc(-c4nc5ccc(Oc6ccccc6)cc5[nH]4)cn3c2Nc2ccccc2)cc1 | 34.8 (≈ 68.5 µM) | 45.4 (≈ 89.5 µM) | 57.3 (≈ 113 µM) | 54.9 (≈ 108 µM) | 46.5 (≈ 91.6 µM) | 65.5 (≈ 129 µM)
Fc1ccc(-c2nnc(-c3cnc4nc(-c5ccc(Br)cc5)c(Nc5ccccc5)n4c3)o2)cc1 | 1.33 (≈ 2.52 µM) | 1.87 (≈ 3.55 µM) | 0.94 (≈ 1.78 µM) | 0.64 (≈ 1.21 µM) | 1.92 (≈ 3.64 µM) | 5.45 (≈ 10.3 µM)
Fc1ccc2nc(-c3ccc4nc(-c5ccc(Br)cc5)c(Nc5ccccc5)n4c3)[nH]c2c1 | 2.15 (≈ 4.31 µM) | 3.44 (≈ 6.9 µM) | 2.05 (≈ 4.11 µM) | 1.51 (≈ 3.03 µM) | 5.23 (≈ 10.5 µM) | 10.2 (≈ 20.6 µM)
Cc1ccc(-c2nc3ccc(-c4nc5ccc(Br)cc5[nH]4)cn3c2Nc2ccccc2)cc1 | 3.18 (≈ 6.43 µM) | 5.22 (≈ 10.6 µM) | 7.15 (≈ 14.5 µM) | 5.11 (≈ 10.3 µM) | 6.28 (≈ 12.7 µM) | 14 (≈ 28.2 µM)
Fc1ccc2nc(-c3cnc4nc(-c5ccc(Oc6ccccc6)cc5)c(Nc5ccccc5)n4c3)[nH]c2c1 | 10.5 (≈ 20.5 µM) | 7.38 (≈ 14.4 µM) | 6.12 (≈ 11.9 µM) | 9.43 (≈ 18.4 µM) | 10.4 (≈ 20.3 µM) | 19.8 (≈ 38.6 µM)
C=CC1=C(C(=O)O)N2C(=O)[C@@H](NC(=O)/C(=N\OCC(=O)O)c3csc(N)n3)[C@H]2SC1 [CEFIXIME] | 2.34 (≈ 5.16 µM) | 17.2 (≈ 38 µM) | 28.2 (≈ 62.1 µM) | 33.9 (≈ 74.7 µM) | 27.9 (≈ 61.6 µM) | 128 (≈ 282 µM)
O=[N+]([O-])c1ccc(-c2cnc(-c3cnc4nc(-c5ccc(Br)cc5)c(Nc5ccccc5)n4c3)[nH]2)cc1 | 5.33 (≈ 9.65 µM) | 7.81 (≈ 14.1 µM) | 9.33 (≈ 16.9 µM) | 4.22 (≈ 7.64 µM) | 9.61 (≈ 17.4 µM) | 17.4 (≈ 31.6 µM)
Cc1ccc(-c2nnc(-c3cnc4nc(-c5ccc(Br)cc5)c(Nc5ccccc5)n4c3)o2)cc1 | 8.56 (≈ 16.4 µM) | 7.64 (≈ 14.6 µM) | 6.43 (≈ 12.3 µM) | 5.31 (≈ 10.1 µM) | 8.71 (≈ 16.6 µM) | 13.6 (≈ 26 µM)
O=[N+]([O-])c1ccc2nc(-c3cnc4nc(-c5ccc(Br)cc5)c(Nc5ccccc5)n4c3)[nH]c2c1 | 11.7 (≈ 22.2 µM) | 12.2 (≈ 23.2 µM) | 10.6 (≈ 20.2 µM) | 9.32 (≈ 17.7 µM) | 11.4 (≈ 21.8 µM) | 15.4 (≈ 29.3 µM)
Cc1ccc(-c2nc3ccc(-c4nnc(-c5ccc([N+](=O)[O-])cc5)o4)cn3c2Nc2ccccc2)cc1 | 13.4 (≈ 27.5 µM) | 12.6 (≈ 25.7 µM) | 10.2 (≈ 20.8 µM) | 9.85 (≈ 20.2 µM) | 11.4 (≈ 23.3 µM) | 15.5 (≈ 31.7 µM)
Brc1ccc(-c2nc3ccc(-c4nc5ccc(Oc6ccccc6)cc5[nH]4)cn3c2Nc2ccccc2)cc1 | 31.8 (≈ 55.6 µM) | 41.1 (≈ 71.8 µM) | 58.5 (≈ 102 µM) | 56.2 (≈ 98.1 µM) | 44.7 (≈ 78.1 µM) | 58.7 (≈ 102 µM)
